Legend:
Assay type in all cases: functional
[1] = tested on: CCRF-CEM; test: Growth inhibition of human CCRF-CEM cells incubated for 48 hrs by sulforhodamine B assay
Outline: (§1)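 NCI-60 five-dose screen at 0.01, 0.1, 1, 10 and 100 µM, 48 h incubation, sulforhodamine B end point. GI50 (50% decrease in net growth), TGI (total growth inhibition) and LC50 (net 50% loss of initial cells) taken from log concentration versus % growth inhibition curves.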

[2] = tested on: HL-60(TB); test: Growth inhibition of human HL-60(TB) cells incubated for 48 hrs by sulforhodamine B assay; details: HL-60, 48 h
Outline: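 NCI-60 five-dose screen at 0.01, 0.1, 1, 10 and 100 µM for 48 h, sulforhodamine B read-out. GI50 taken from log concentration versus % growth inhibition curves as the concentration giving 50% decrease in net cell growth.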

[3] = tested on: K562; test: Growth inhibition of human K562 cells incubated for 48 hrs by sulforhodamine B assay; details: K562, 48 h; outline: as §1
[4] = tested on: RPMI-8226; test: Growth inhibition of human RPMI8226 cells incubated for 48 hrs by sulforhodamine B assay; details: RPMI-8226, 48 h
Outline: (§2)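 NCI 60 human tumour cell line panel, five-dose study at 0.01, 0.1, 1, 10 and 100 µM, 48 h incubation. Sulforhodamine B protein-binding dye end point. GI50 (50% decrease in net cell growth), TGI (total growth inhibition) and LC50 (net 50% loss of initial cells) read from log concentration versus % growth inhibition curves.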

[5] = tested on: HOP-62; test: Growth inhibition of human HOP62 cells incubated for 48 hrs by sulforhodamine B assay; details: HOP-62, 48 h; outline: as §1
[6] = tested on: NCI-H23; test: Growth inhibition of human NCI-H23 cells incubated for 48 hrs by sulforhodamine B assay; details: NCI-H23, 48 h; outline: as §1
[7] = tested on: NCI-H322M; test: Growth inhibition of human NCI-H322M cells incubated for 48 hrs by sulforhodamine B assay; outline: as §1
[8] = tested on: NCI-H460; test: Growth inhibition of human NCI-H460 cells incubated for 48 hrs by sulforhodamine B assay; details: NCI-H460, 48 h; outline: as §1
[9] = tested on: NCI-H522; test: Growth inhibition of human NCI-H522 cells incubated for 48 hrs by sulforhodamine B assay; details: NCI-H522, 48 h; outline: as §1
[10] = tested on: HT-29; test: Growth inhibition of human HT-29 cells incubated for 48 hrs by sulforhodamine B assay; details: HT-29, 48 h; outline: as §1
[11] = tested on: KM12; test: Growth inhibition of human KM12 cells incubated for 48 hrs by sulforhodamine B assay; details: KM12, 48 h; outline: as §1
[12] = tested on: SF-539; test: Growth inhibition of human SF539 cells incubated for 48 hrs by sulforhodamine B assay; details: SF-539, 48 h; outline: as §2
[13] = tested on: U-251; test: Growth inhibition of human U251 cells incubated for 48 hrs by sulforhodamine B assay; details: U-251, 48 h; outline: as §2
[14] = tested on: LOX IMVI; test: Growth inhibition of human LOXIMVI cells incubated for 48 hrs by sulforhodamine B assay; outline: as §1
[15] = tested on: SK-MEL-28; test: Growth inhibition of human SK-MEL-28 cells incubated for 48 hrs by sulforhodamine B assay; details: SK-MEL-28, 48 h; outline: as §2
[16] = tested on: UACC-257; test: Growth inhibition of human UACC257 cells incubated for 48 hrs by sulforhodamine B assay; details: UACC-257, 48 h; outline: as §2
[17] = tested on: IGROV-1; test: Growth inhibition of human IGROV1 cells incubated for 48 hrs by sulforhodamine B assay; details: IGROV-1, 48 h; outline: as §1
[18] = tested on: OVCAR-3; test: Growth inhibition of human OVCAR3 cells incubated for 48 hrs by sulforhodamine B assay; details: OVCAR-3, 48 h; outline: as §1
[19] = tested on: OVCAR-4; test: Growth inhibition of human OVCAR4 cells incubated for 48 hrs by sulforhodamine B assay; details: OVCAR-4, 48 h; outline: as §1
[20] = tested on: OVCAR-8; test: Growth inhibition of human OVCAR8 cells incubated for 48 hrs by sulforhodamine B assay; details: OVCAR-8, 48 h; outline: as §1
[21] = tested on: 786-0; test: Growth inhibition of human 786-0 cells incubated for 48 hrs by sulforhodamine B assay; details: 786-0, 48 h; outline: as §1
[22] = tested on: A498; test: Growth inhibition of human A498 cells incubated for 48 hrs by sulforhodamine B assay; details: A498, 48 h; outline: as §1
[23] = tested on: ACHN; test: Growth inhibition of human ACHN cells incubated for 48 hrs by sulforhodamine B assay; outline: as §1
[24] = tested on: CAKI-1; test: Growth inhibition of human Caki1 cells incubated for 48 hrs by sulforhodamine B assay; details: CAKI-1, 48 h; outline: as §1
[25] = tested on: SN12C; test: Growth inhibition of human SN12C cells incubated for 48 hrs by sulforhodamine B assay; outline: as §2
[26] = tested on: UO-31; test: Growth inhibition of human UO31 cells incubated for 48 hrs by sulforhodamine B assay; details: UO-31, 48 h; outline: as §2
[27] = tested on: DU-145; test: Growth inhibition of human DU145 cells incubated for 48 hrs by sulforhodamine B assay; details: DU-145, 48 h; outline: as §1
[28] = tested on: BT-549; test: Growth inhibition of human BT549 cells incubated for 48 hrs by sulforhodamine B assay; details: BT-549, 48 h; outline: as §1
[29] = read-out: LC50 (the source's name)

In the case of `C=C1CC[C@@H]2[C@](C)(COC(C)=O)[C@H](OC(C)=O)CC[C@@]2(C)[C@H]1CC(Nc1ccc(S(=O)(=O)Nc2ccc(Cl)nn2)cc1)C1=CCOC1=O` (some centres not stated), the GI50 [1] is reported as 0.46 µM, the TGI [1] is reported as 2.6 µM and the CC50 [1, 29] is reported as greater than 100 µM. It also gave a GI50 [2] of 1.32 µM, a TGI [2] of 4.44 µM and a CC50 [2, 29] greater than 100 µM. It also gave a GI50 [3] of 0.52 µM, a TGI [3] of 5.19 µM and a CC50 [3, 29] greater than 100 µM. It also gave a GI50 [4] of 0.44 µM, a TGI [4] of 3.04 µM and a CC50 [4, 29] greater than 100 µM. The GI50 [5] was 1.46 µM, the TGI [5] was 2.99 µM and the CC50 [5, 29] was 6.12 µM. For the same compound, the GI50 [6] was 2.06 µM, the TGI [6] was 5.35 µM and the CC50 [6, 29] was 43.2 µM. It also gave a GI50 [7] of 2.97 µM, a TGI [7] of 11.6 µM and a CC50 [7, 29] of 36.1 µM. For the same compound, the GI50 [8] was 2.03 µM, the TGI [8] was 4.31 µM and the CC50 [8, 29] was 9.15 µM. It also gave a GI50 [9] of 0.75 µM, a TGI [9] of 2.1 µM and a CC50 [9, 29] of 4.82 µM. It also gave a GI50 [10] of 1.18 µM, a TGI [10] of 2.68 µM and a GI50 [11] of 1.7 µM. The TGI [11] was 3.49 µM, the CC50 [11, 29] was 7.16 µM and the GI50 [12] was 1.23 µM. For the same compound, the TGI [12] was 2.63 µM, the CC50 [12, 29] was 5.62 µM and the GI50 [13] was 1.68 µM. For the same compound, the TGI [13] was 3.05 µM, the CC50 [13, 29] was 5.52 µM and the GI50 [14] was 0.29 µM. The TGI [14] was 1.19 µM, the CC50 [14, 29] was 4.17 µM and the GI50 [15] was 1.68 µM. It also gave an LC50 (50% net cell kill) [15] of 7.13 µM, a TGI [15] of 3.46 µM and a GI50 [16] of 1.67 µM. It also gave a TGI [16] of 3.89 µM, a CC50 [16, 29] of 9.03 µM and a GI50 [17] of 2.08 µM. The TGI [17] was 5 µM, the CC50 [17, 29] was 18.3 µM and the GI50 [18] was 1.22 µM. It also gave a TGI [18] of 2.51 µM, a CC50 [18, 29] of 5.18 µM and a GI50 [19] of 1.47 µM. For the same compound, the LC50 [19] was 6.82 µM, the TGI [19] was 3.17 µM and the GI50 [20] was 1.35 µM. It also gave a TGI [20] of 3.43 µM, a GI50 [21] of 1.69 µM and an LC50 (concentration giving net 50% loss of initial cells) [21] of 5.83 µM. For the same compound, the TGI [21] was 3.14 µM, the GI50 [22] was 1.4 µM and the LC50 (concentration giving net 50% loss of initial cells) [22] was 15.6 µM. The TGI [22] was 4.26 µM, the GI50 [23] was 1.68 µM and the TGI [23] was 3.32 µM. The CC50 [23, 29] was 6.57 µM, the GI50 [24] was 2.28 µM and the TGI [24] was 100 µM. The CC50 [24, 29] was 31.7 µM, the GI50 [25] was 1.25 µM and the TGI [25] was 3.66 µM. For the same compound, the CC50 [25, 29] was 12.7 µM, the GI50 [26] was 1.45 µM and the LC50 (concentration giving net 50% loss of initial cells) [26] was 5.73 µM. It also gave a TGI [26] of 2.88 µM, a GI50 [27] of 1.7 µM and a TGI [27] of 3.45 µM. The CC50 [27, 29] was 7.02 µM, the GI50 [28] was 1.58 µM and the TGI [28] was 3.14 µM. It also gave a CC50 [28, 29] of 6.28 µM.
